ChEMBL document CHEMBL3259667, “Bis-aryloxadiazoles as effective activators of the aryl hydrocarbon receptor” (Bioorg Med Chem Lett, 2014)

Assays:
Type in all cases: cell-based
[1] = target: T1, Aryl hydrocarbon receptor (Mus musculus, UniProt P30561); assay: Agonist activity at AHR in mouse HC11 cells assessed as upregulation of Cyp1a1 gene expression at 10 uM after 48 hrs by RT-PCR analysis relative to control; settings: hc11, 48 h
T1 sequence (P30561 whole entry): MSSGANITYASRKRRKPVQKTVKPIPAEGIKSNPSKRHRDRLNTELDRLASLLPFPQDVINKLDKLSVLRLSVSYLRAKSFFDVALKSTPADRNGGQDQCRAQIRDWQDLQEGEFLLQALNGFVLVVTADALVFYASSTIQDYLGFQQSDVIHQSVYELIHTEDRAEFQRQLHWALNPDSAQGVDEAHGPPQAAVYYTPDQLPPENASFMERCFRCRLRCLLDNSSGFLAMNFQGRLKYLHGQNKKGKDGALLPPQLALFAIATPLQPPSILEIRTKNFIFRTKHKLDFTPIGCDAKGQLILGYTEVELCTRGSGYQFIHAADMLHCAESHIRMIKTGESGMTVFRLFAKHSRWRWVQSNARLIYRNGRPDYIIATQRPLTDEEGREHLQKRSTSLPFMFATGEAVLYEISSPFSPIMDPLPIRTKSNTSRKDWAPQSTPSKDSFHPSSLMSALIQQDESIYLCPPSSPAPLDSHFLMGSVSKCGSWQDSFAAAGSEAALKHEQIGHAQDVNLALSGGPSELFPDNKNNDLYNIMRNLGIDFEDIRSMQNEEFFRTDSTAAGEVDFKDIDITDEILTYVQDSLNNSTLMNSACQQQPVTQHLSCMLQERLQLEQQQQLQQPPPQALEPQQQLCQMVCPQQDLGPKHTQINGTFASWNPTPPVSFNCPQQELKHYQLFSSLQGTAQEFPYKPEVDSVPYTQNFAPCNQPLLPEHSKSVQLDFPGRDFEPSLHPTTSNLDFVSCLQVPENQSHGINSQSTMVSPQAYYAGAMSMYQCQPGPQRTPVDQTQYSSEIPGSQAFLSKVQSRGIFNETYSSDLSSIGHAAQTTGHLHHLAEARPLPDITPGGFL
Outline: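 HC11 mammary epithelial cells were exposed for 48 hours to 10 μM compound. Expression of the AHR target gene Cyp1a1 served as the activity read-out.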

[2] = target: T1, Aryl hydrocarbon receptor; assay: Agonist activity at AHR in FVB/N mouse primary mammary epithelial cells assessed as upregulation of desmoglein-3 protein level at 10 uM after 144 hrs by Western blot analysis in presence of FGF2; settings: epithelial cell
[3] = target: T1, Aryl hydrocarbon receptor; assay: Agonist activity at AHR in FVB/N mouse primary mammary epithelial cells assessed as upregulation of desmoglein-3 protein level at 10 nM after 144 hrs by Western blot analysis in presence of FGF2; settings: epithelial cell, 0.01 µM

With `Clc1ccc(-c2nc(-c3ccccc3Cl)no2)c(Cl)c1` the Activity [1] was 5.91%.
`C=CCOc1ccc(-c2noc(-c3ccc(Cl)cc3N)n2)cc1` was tested, and the Activity [1] was 0.62%.
For `Nc1cc(C(F)(F)F)ccc1-c1nc(-c2ccccc2)no1`, the Activity [1] was 58.63% and the Activity [2] was “Active”.
Molecule `C#CCOc1ccc(-c2noc(-c3ccc(Cl)cc3N)n2)cc1` has an Activity [1] of 0.38%.
With `Clc1ccc(-c2nc(-c3ccncc3)no2)c(Cl)c1` the Activity [1] was 0.37%.
In the case of `O=[N+]([O-])c1cc(C(F)(F)F)ccc1-c1nc(-c2ccccc2)no1`, the Activity [1] was 0.36%.
In the case of `COC(=O)Oc1ccc(-c2nc(-c3ccccc3)no2)c([N+](=O)[O-])c1`, the Activity [1] was 0.39%.
`C#CCOc1ccc(-c2noc(-c3ccc(Cl)cc3Cl)n2)cc1` showed an Activity [1] of 0.66%.
`C#CCOc1ccc(-c2nc(-c3ccccc3)no2)c([N+](=O)[O-])c1` showed an Activity [1] of 2.43%.
`C#CCOc1ccc(-c2noc(-c3ccc(Cl)cc3[N+](=O)[O-])n2)cc1` was tested, and the Activity [1] was 0.29%.
Work on `CC(=O)Oc1ccc(-c2nc(-c3ccncc3)no2)c([N+](=O)[O-])c1` yielded an Activity [1] of 0.35%.
`Clc1ccc(-c2nc(-c3ccncc3)no2)c(Cl)c1Cl` gave an Activity [1] of 0.53%.
For `Clc1ccc(-c2noc(-c3ccc(Cl)cc3Cl)n2)cc1`, the Activity [1] was 8.15%.
`Clc1cccc(-c2noc(-c3ccc(Cl)cc3Cl)n2)c1` showed an Activity [1] of 1.59%.
In the case of `Clc1ccc(-c2nc(-c3ccccc3)no2)c(Cl)c1`, the Activity [1] was 128.53% and the Activity [2] was “Active”.
In the case of `Clc1ccc(-c2nc(-c3ccccc3)no2)c(Cl)c1Cl`, the Activity [1] was 25.79% and the Activity [2] was “Not Active”.
With `O=[N+]([O-])c1cc(F)ccc1-c1nc(-c2ccccc2)no1` the Activity [1] was 122.64% and the Activity [2] was “Active”.
With `COC(=O)c1cccc(-c2noc(-c3ccccc3F)n2)c1` the Activity [1] was 0.29%.
In the case of `FC(F)(F)c1cccc(-c2noc(-c3ccc(Cl)cc3Cl)n2)c1`, the Activity [1] was 1.84% and the Activity [2] was “Not Active”.
Work on `O=[N+]([O-])c1cc(Cl)ccc1-c1nc(-c2ccncc2)no1` yielded an Activity [1] of 8.25%.
`Clc1cc2c(cc1Cl)Oc1cc(Cl)c(Cl)cc1O2` [2,3,7,8-TETRACHLORODIBENZO-P-DIOXIN] was tested, and the Activity [3] was “Active”.
For `O=C(O)c1cccc(-c2noc(-c3ccccc3F)n2)c1` [ATALUREN], the Activity [1] was 3.71%.
With `O=[N+]([O-])c1cc(O)ccc1-c1nc(-c2ccccc2)no1` the Activity [1] was 0.25%.
`COC(=O)c1cccc(-c2noc(-c3ccc(Cl)cc3Cl)n2)c1` was tested, and the Activity [1] was 0.18%.
`Nc1cc(Cl)ccc1-c1nc(-c2ccccc2)no1` was tested, and the Activity [1] was 638.8% and the Activity [2] was “Active”.
With `COc1ccc(-c2nc(-c3ccccc3)no2)c([N+](=O)[O-])c1` the Activity [1] was 0.42%.
